Measurements from ChEMBL document CHEMBL4613280, “Development of Pyrazolo[3,4-d]pyrimidine Kinase Inhibitors as Potential Clinical Candidates for Glioblastoma Multiforme” (ACS Med Chem Lett, 2020).
Active and inactive are the calls of the source. The calls are words filed in the database; no cut-off is given here.

Key:
[1] = Cytotoxicity against human GIN8 cells derived from invasive region of GBM patient assessed as reduction in cell viability measured after 48 hrs by Prestoblue assay; type: functional, cell-based
Outline: (§1)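 Compounds diluted in DMEM containing 10% FBS and applied for 48 h. Viability read by PrestoBlue. IC50 calculated from three independent experiments, mean ± SE. Two-way ANOVA with Dunnett's multiple comparisons test.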

[2] = Cytotoxicity against human GIN28 cells derived from invasive region of GBM patient assessed as reduction in cell viability measured after 48 hrs by Prestoblue assay; type: functional, cell-based; outline: as §1
[3] = Cytotoxicity against human GCE28 cells derived from central tumor core of GBM patient assessed as reduction in cell viability measured after 48 hrs by Prestoblue assay; type: functional, cell-based; outline: as §1
[4] = Synergistic cytotoxicity against human GIN8 cells assessed as combination index measured after 48 hrs in presence of N-(3-bromophenyl)-1-(2-chloro-2-phenylethyl)-6-(2-morpholinoethylsulfanyl)pyrazolo[3,4-d]pyrimidin-4-amine by Chou-Talalay assay; type: functional
Outline: (§2)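 Two kinase inhibitors were combined at a 1:1 molar ratio, diluted in DMEM with 10% FBS, and incubated with the GBM cells for 48 h. Viability was read by PrestoBlue. Combination index values were calculated from three independent IC50 experiments (n = 3) and are reported as mean ± SD.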

[5] = Synergistic cytotoxicity against human GIN28 cells assessed as combination index measured after 48 hrs in presence of N-(3-bromophenyl)-1-(2-chloro-2-phenylethyl)-6-(2-morpholinoethylsulfanyl)pyrazolo[3,4-d]pyrimidin-4-amine by Chou-Talalay assay; type: functional; outline: as §2
[6] = Synergistic cytotoxicity against human GCE28 cells assessed as combination index measured after 48 hrs in presence of N-(3-bromophenyl)-1-(2-chloro-2-phenylethyl)-6-(2-morpholinoethylsulfanyl)pyrazolo[3,4-d]pyrimidin-4-amine by Chou-Talalay assay; type: functional
Outline: (§3)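 Each drug pair dosed at a 1:1 molar ratio on the GBM lines and incubated 48 h. CI computed from three independent IC50 experiments (n = 3), reported as mean ± SD.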

[7] = Antagonistic cytotoxicity against human GIN8 cells assessed as combination index measured after 48 hrs in presence of 2-[[4-(2-phenylethylamino)-1-[styryl]pyrazolo[3,4-d]pyrimidin-6-yl]amino]ethanol by Chou-Talalay assay; type: functional; outline: as §3
[8] = Synergistic cytotoxicity against human GIN28 cells assessed as combination index measured after 48 hrs in presence of 2-[[4-(2-phenylethylamino)-1-[styryl]pyrazolo[3,4-d]pyrimidin-6-yl]amino]ethanol by Chou-Talalay assay; type: functional; outline: as §3
[9] = Synergistic cytotoxicity against human GCE28 cells assessed as combination index measured after 48 hrs in presence of 2-[[4-(2-phenylethylamino)-1-[styryl]pyrazolo[3,4-d]pyrimidin-6-yl]amino]ethanol by Chou-Talalay assay; type: functional; outline: as §3
Homo sapiens [10] = species on record: Homo sapiens; assay: Induction of apoptosis in human GIN8 cells assessed as increase in caspase 3/7 activation at 10 uM measured after 48 hrs by CellEvent caspase 3/7 probe based fluorescence analysis; type: functional, cell-based
Outline: (§4)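 Patient-derived GBM cells were exposed to compound diluted in DMEM containing 10% FBS for 48 h. Activated effector caspases-3/7 were then detected with the CellEvent caspase-3/7 fluorescent probe. Data are mean ± SEM of n = 3. Significance was tested by two-way ANOVA with Dunnett's multiple comparisons test.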

Homo sapiens [11] = species on record: Homo sapiens; assay: Induction of apoptosis in human GIN28 cells assessed as increase in caspase 3/7 activation at 10 uM measured after 48 hrs by CellEvent caspase 3/7 probe based fluorescence analysis; type: functional, cell-based; outline: as §4
Homo sapiens [12] = species on record: Homo sapiens; assay: Induction of apoptosis in human GCE28 cells assessed as increase in caspase 3/7 activation at 10 uM measured after 48 hrs by CellEvent caspase 3/7 probe based fluorecence analysis; type: functional, cell-based; outline: as §4

Row | SMILES | IC50 [1] [µM] | IC50 [2] [µM] | IC50 [3] [µM] | CI [4] | CI [5] | CI [6] | CI [7] | CI [8] | CI [9] | Activity (Homo sapiens [10]) | Activity (Homo sapiens [11]) | Activity (Homo sapiens [12])
1 | Nc1ncnc2c1c(-c1ccc(Cl)cc1)nn2CC(Cl)c1ccccc1 (configuration not stated) | 54.7 | 49.8 | 47.6 | 0.53 | 0.76 | 0.88 | 1.13 | 0.57 | 0.46 | – | – | –
2 | CN[C@@H]1C[C@H]2O[C@@](C)([C@@H]1OC)n1c3ccccc3c3c4c(c5c6ccccc6n2c5c31)C(=O)NC4 | – | – | – | – | – | – | – | – | – | Active | Active | Active
